Screening results from PubChem BioAssay.
Most compounds without a hit are left out; they make up all but 3.4% or so of the library.
TAAR1 antagonist – antagonists of human TAAR1; Q96RJ0; hit rate 1.5% among 360,000; CHO RD-HGA16 TAAR1, Fluo-8 calcium fluorescence, antagonist; inhibition, % at 3 µM; AID 624466;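 active = inhibition above a per-plate cutoff, the mean inhibition of test compounds on that plate plus 3 SD, cut at about 49% in these data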;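 also: 0% = DMSO plus EC80 beta-PEA response and 100% = DMSO alone without agonist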
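Material: RD-HGA16 CHO cells with stable hTAAR1 and Gα16; Dosing: single nominal final test compound concentration of 3 µM; Schedule: seeding 17-24 h prior, 75-min 37 °C, 30-min RT dye loading; Detection: kinetic Fluo-8 calcium fluorescence measurement; Measure: % inhibition from peak post-agonist over basal fluorescence ratio; Benchmarks: vehicle and agonist controls.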
TRPML3 ag – agonists of human TRPML3 channel. Q8TDD5. HEK293 TRPML3-YFP, Fluo-8 calcium fluorescence; 100% = the carbachol control signal. activation, % at 3 µM. hit rate 0.29% among 220,000;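 active = activation above its plate's cutoff, the mean activation of the plate's test wells plus 3 SD, cut at about 12% in these data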;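 also: 0% = DMSO only wells and 100% = carbachol wells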
Target sequence (Q8TDD5 whole entry, looked up): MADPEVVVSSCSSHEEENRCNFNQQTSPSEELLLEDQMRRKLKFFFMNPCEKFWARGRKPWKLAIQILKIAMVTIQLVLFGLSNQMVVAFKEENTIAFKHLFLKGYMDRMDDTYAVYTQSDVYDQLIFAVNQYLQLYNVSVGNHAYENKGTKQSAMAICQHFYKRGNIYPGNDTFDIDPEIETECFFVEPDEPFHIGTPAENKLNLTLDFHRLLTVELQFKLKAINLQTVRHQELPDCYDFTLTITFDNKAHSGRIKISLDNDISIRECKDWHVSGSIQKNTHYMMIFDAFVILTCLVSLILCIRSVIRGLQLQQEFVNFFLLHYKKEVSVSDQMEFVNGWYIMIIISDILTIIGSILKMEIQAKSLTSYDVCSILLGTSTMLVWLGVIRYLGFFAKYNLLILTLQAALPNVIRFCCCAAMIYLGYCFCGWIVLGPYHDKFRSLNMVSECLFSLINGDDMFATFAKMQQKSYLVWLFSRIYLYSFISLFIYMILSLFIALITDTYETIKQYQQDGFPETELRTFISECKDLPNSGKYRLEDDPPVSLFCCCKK
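Test system – HEK293 line with stable expression of human TRPML3-YFP channel · Control set – carbachol 87 µM final as high control (100%), DMSO as low control (0%) · Signal – Fluo-8 calcium dye fluorescence, ex 470-495, em 515-575 nm · Incubation – 1-h 37 °C dye load, 5-s basal, 120-s post-compound reads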
LANA-H2A inh – blocks KSHV LANA binding to histone H2A/H2B; Q9QR71; cell-free LANA-H2A/H2B peptide, fluorescence polarization; inhibition, % (test concentration not listed); hit rate 0.6% among 320,000; AID 2629; in the data active = inhibition mostly above about 10%, no sharp cut-off; inactive = mostly below about 6.7%
GPR7 antagonist – blocks human GPR7 receptor signaling; P48145; GPR7-expressing cells, fluorescence antagonist assay; inhibition, % at 4.4 µM; hit rate 1.1% among 290,000; in the data active = inhibition above about 16%, passing the limit was not always enough;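 also: cells stimulated with the agonist NPW; 0% = agonist with vehicle and 100% = vehicle without agonist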
TAAR1 ag – human TAAR1 agonism. Q96RJ0. activation, % at 3 µM. AID 624467. CHO RD-HGA16 TAAR1, Fluo-8 calcium fluorescence; vehicle wells 0%, saturating PEA agonist 100%. hit rate 0.99% among 360,000;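 active = activation above the mean activation of all test compounds in the run plus 3 SD, cut at about 38% in these data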
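Test system: RD-HGA16 (CHO) cells co-expressing Gα16 and hTAAR1 | Doses: Single dose, 3 µM | Schedule: 17-24 h seeding, 75 min 37 °C dye, 30 min RT | Evaluation: % activation from peak over basal fluorescence ratio, DMSO-to-PEA scaled | Technique: Kinetic Fluo-8 calcium fluorescence | Benchmarks: Low control DMSO, high control PEA (EC100)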
zfTRPN1 agonist – agonists of zebrafish TRPN1 channel; activation, % at 3 µM; hit rate 0.18% among 220,000; AID 1424; HEK293 zebrafish TRPN1-YFP, Fluo-8 calcium fluorescence; 100% = response to 87 µM carbachol;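 active = activation above its plate's cutoff, the mean activation of test wells on that plate plus 3 SD, cut at about 19% in these data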;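 also: 0% = DMSO alone and 100% = 87 µM carbachol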
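Assay system: Zebrafish TRPN1-YFP in HEK293 cells | Incubation: Dye loading 1 h at 37 °C, then 30 min room temperature | Measured by: Kinetic Fluo-8 fluorescence, ex 470-495, em 515-575 nm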
TAAR1 ag confirm – confirmation of human TAAR1 agonists. shares compounds with TAAR1 ag. CHO RD-HGA16 TAAR1, Fluo-8 calcium fluorescence; scaled: DMSO 0%, maximal phenethylamine 100%. activation, % at 3 µM. hit rate 82% among 2,400. AID 651783;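 active = activation above a cutoff set at the run's mean compound activation plus 3 SD, cut at about 39% in these data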
Ga16 nonsel ag – nonselective agonism, TAAR1 counter-screen; AID 651787; shares compounds with TAAR1 ag; activation, % at 3 µM; hit rate 50% among 2,400; CHO-Ga16 parental, Fluo-8 calcium fluorescence; normalized to maximal ATP response, DMSO zero;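 active = activation above the run cutoff, the mean activation over all tested wells plus 3 SD, cut at about 12% in these data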;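 also: 0% = DMSO wells and 100% = maximal ATP response on the peak over basal ratio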
TAAR1 desens – counter-screen for human TAAR1 agonists: agonists that desensitize TAAR1; inhibition, % at 3 µM; hit rate 46% among 2,400; shares compounds with TAAR1 ag; CHO RD-HGA16 hTAAR1, Fluo-8 calcium, beta-PEA response inhibition;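 active = inhibition above the run cutoff, the mean inhibition of all test compounds plus 3 SD, cut at about 49% in these data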;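 also: beta-PEA stimulus applied at its EC80; loss of beta-PEA calcium signal after compound pretreatment read as receptor desensitization; 0% = DMSO with beta-PEA at EC80 and 100% = DMSO alone without agonist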
Ga16 antag count – counter-screen for TAAR1 agonists: nonselective Ga16 antagonists; shares compounds with TAAR1 ag; CHO-Ga16 ATP-induced calcium, Fluo-8 fluorescence; inhibition, % at 3 µM; hit rate 39% among 2,400; AID 651952;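 active = inhibition above the plate's mean compound inhibition plus 3 SD, computed per plate, cut at about 22% in these data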;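 also: 0% = EC80 ATP with DMSO and 100% = DMSO wells without ATP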
* hit, by the source's call; x = no result shown; + = active, no number.

SMILES	TAAR1 antagonist	TRPML3 ag	LANA-H2A inh	GPR7 antagonist	TAAR1 ag	zfTRPN1 agonist	TAAR1 ag confirm	Ga16 nonsel ag	TAAR1 desens	Ga16 antag count
COc1ccc(-c2ccc(C(=O)Nc3cccc(C(C)=O)c3)c3occc23)c(C)c1	39.9	x	x	x	0.2	x	x	x	x	x
c1ccc(-c2ncnc3ccccc23)cc1	5.3	x	x	x	-0.2	x	x	x	x	x
CN1CCN(c2nc3cc(C(F)(F)F)ccc3n3cccc23)CC1	-6.4	x	-5.9	x	61.8*	x	82.7*	20.3*	29.8	3.2
Cc1cccc(Nc2nc(NCc3ccco3)c3ccccc3n2)c1	30.7	1.3	-4.5	12.9	69.6*	-1.0	49.8*	4.5	48.3	27.6*
CCOC(=O)c1c(S(=O)(=O)NCCc2ccc(OC)c(OC)c2)c(C)n(C)c1C	-26.0	x	-2.6	10.9	2.7	x	x	x	x	x
O=C(O)CCc1ccc(-c2cccs2)n1CCc1ccccc1	32.2	0.4	-4.1	-5.6	62.4*	0.2	82.9*	0.0	72.6*	4.5
Cc1ccccc1Nc1nc(N)nc(CCl)n1	-34.2	0.4	-3.0	-5.8	1.5	0.2	x	x	x	x
O=c1[nH]nc(Br)c(=O)n1C(c1ccccc1)c1ccccc1	16.1	x	x	x	71.3*	x	46.9*	25.5*	17.7	9.8
NC(=O)COC(=O)c1ccccc1Nc1ccc(SC(F)F)cc1	38.3	0.1	-4.0	-2.8	43.2*	0.4	6.0	9.4	16.1	16.2
c1coc(-c2nc3c4ccccc4ccn3c2Cc2ccsc2)c1	-12.2	x	x	x	0.4	x	x	x	x	x
CC(C)[C@H](NS(=O)(=O)c1ccc(F)cc1F)C(=O)N1CCC[C@H]1C(=O)NCCc1ccccc1Cl	64.2*	x	x	x	48.9*	x	76.5*	1.4	86.0*	11.3
O=C(NCCc1ccccc1Cl)[C@@H]1CCCN1C(=O)[C@@H](NC(=O)N1CCOCC1)c1ccccc1	3.4	x	x	x	41.9*	x	60.5*	3.9	31.6	7.1
O=C(CCN1CCc2ccccc2C(c2ccccc2)C1)c1ccc2c(c1)OCCO2 (centres undefined)	52.5*	1.1	-6.7	-3.4	73.2*	-0.8	74.6*	0.9	76.5*	12.0
CCCn1c(SCC(=O)NCc2ccc(OC)cc2)n[nH]c1=O	-13.3	0.2	8.0	-5.5	2.3	1.4	x	x	x	x
CCCCN(C)c1c(C)nc2ccc(C(=O)Nc3ccc(OC)c(OC)c3)cn12	16.4	x	x	x	62.5*	x	85.2*	47.9*	22.9	10.2
CC1(C)Cc2cccc(Oc3ccc(S(=O)(=O)N4CCCC4)cn3)c2O1	-29.6	1.7	6.6	7.6	8.0	-1.2	x	x	x	x
CC(CNC(=O)[C@H]1O[C@@H](n2cnc3c(=O)[nH]c(N)nc32)[C@H](O)[C@@H]1O)c1ccccc1 (some centres undefined)	66.5*	x	x	x	84.2*	x	94.4*	0.4	79.7*	-0.7
O=C(Nc1ccc(C(F)(F)F)cc1)c1ccccc1-n1cnnn1	0.8	x	3.2	x	2.3	x	x	x	x	x
Cc1cccc(NC(=O)Cc2ccc(F)cc2)c1	-0.8	-0.3	-3.8	10.6	10.2	-1.1	x	x	x	x
CC(C)(C)CN1CCNC(=O)C1CC(=O)N1CCOc2ccccc2C1 (centres undefined)	1.2	0.8	-7.7	-10.3	59.3*	0.1	54.1*	2.9	3.0	6.9
O=C(Nc1ncc(S(=O)(=O)c2ccc([N+](=O)[O-])cc2)s1)c1ccccc1F	59.4*	4.1	-0.4	-2.4	100.6*	6.5	109.7*	60.7*	83.7*	51.5*
COC1CCCN(C(=O)c2cccc(OC3CCN(S(C)(=O)=O)CC3)c2)C1 (centres undefined)	-16.2	x	-1.4	-8.0	4.5	x	x	x	x	x
O=C(Cn1cnc2ccccc21)N/N=C/c1cccs1	x	0.9	0.2	-2.7	x	0.5	x	11.2	x	0.3
CCOc1ccc2[nH]c(C)cc(=O)c2c1	-11.8	0.5	12.6	-14.1	1.4	1.8	x	x	x	x
CC1CCCC(NC(=O)Cn2cc([N+](=O)[O-])ccc2=O)C1C (centres undefined)	-9.7	x	6.8	x	1.5	x	x	x	x	x
SMILES	TAAR1 antagonist	TRPML3 ag	LANA-H2A inh	GPR7 antagonist	TAAR1 ag	zfTRPN1 agonist	TAAR1 ag confirm	Ga16 nonsel ag	TAAR1 desens	Ga16 antag count
COc1ccc2c(c1)CC(N1CCN(C)CC1)c1cc(OC)ccc1S2 (centres undefined)	0.8	x	2.6	x	17.3	x	x	x	x	x
N#Cc1c([N+](=O)[O-])cc([N+](=O)[O-])cc1S(=O)(=O)Cc1ccccc1	45.2	x	2.4	x	48.0*	x	9.3	8.9	42.5	44.9*
COc1cccc(-c2cnc3c(NC(C)=O)cc(-c4ccc(OC)c(OC)c4)cn23)c1	-19.9	x	x	x	2.5	x	x	x	x	x
c1cc2c(cc1C1CCCCC1)c1c3n2CCN=C3CCC1	43.5	0.6	-12.3	13.1	66.0*	-0.4	59.1*	24.1*	39.3	17.1
O=[N+]([O-])c1ccc(N2CCCCC2)cn1	-16.7	0.9	-4.9	4.2	1.9	-0.8	x	x	x	x
O=C(Cc1ccccc1)N1CCN(c2ccc([N+](=O)[O-])cc2)CC1	12.5	x	-4.7	10.2	7.2	x	x	x	x	x
O=C(Cc1n[nH]c(=O)[nH]c1=O)N/N=C/c1cccc(O)c1	-11.3	0.6	-1.1	5.1	60.0*	-0.3	59.7*	4.2	20.7	8.8
Cc1nn(Cc2ccc(Cl)cc2)c(C)c1NC(=O)c1cc(-c2ccco2)on1	84.8*	0.1	-1.2	-0.4	64.8*	2.5	32.4	15.7*	56.2*	42.5*
COc1ccc(Cl)cc1C(=O)NNC(=S)NC(=O)c1cc(-c2ccccc2)nc2ccccc12	74.7*	0.9	-0.5	17.3	104.3*	4.7	114.1*	96.2*	101.8*	86.7*
